Usually Ki stands for the equilibrium dissociation constant of an inhibitor or competing ligand from its target. For orientation: inhibition means the share of the control response that was lost under treatment. What is called ED50 is the dose at which the effect has come halfway, by size or by number of responders. Lower therefore signals greater potency.

Assay [1] concerns the target T1, Angiotensin II receptor (AT-1) type-1 (Rattus norvegicus, UniProt P29089+P25095).
T1 sequence (P29089 whole entry): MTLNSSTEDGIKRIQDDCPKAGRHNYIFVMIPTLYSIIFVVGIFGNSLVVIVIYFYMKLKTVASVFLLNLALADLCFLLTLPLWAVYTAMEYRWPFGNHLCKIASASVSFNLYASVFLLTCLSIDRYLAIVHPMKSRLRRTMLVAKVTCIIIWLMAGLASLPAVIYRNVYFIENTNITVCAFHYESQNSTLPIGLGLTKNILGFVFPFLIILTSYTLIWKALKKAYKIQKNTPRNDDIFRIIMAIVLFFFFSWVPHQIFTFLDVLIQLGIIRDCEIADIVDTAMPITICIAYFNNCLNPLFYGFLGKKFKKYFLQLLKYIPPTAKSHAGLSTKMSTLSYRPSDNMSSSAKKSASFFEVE
T1 sequence (P25095 whole entry): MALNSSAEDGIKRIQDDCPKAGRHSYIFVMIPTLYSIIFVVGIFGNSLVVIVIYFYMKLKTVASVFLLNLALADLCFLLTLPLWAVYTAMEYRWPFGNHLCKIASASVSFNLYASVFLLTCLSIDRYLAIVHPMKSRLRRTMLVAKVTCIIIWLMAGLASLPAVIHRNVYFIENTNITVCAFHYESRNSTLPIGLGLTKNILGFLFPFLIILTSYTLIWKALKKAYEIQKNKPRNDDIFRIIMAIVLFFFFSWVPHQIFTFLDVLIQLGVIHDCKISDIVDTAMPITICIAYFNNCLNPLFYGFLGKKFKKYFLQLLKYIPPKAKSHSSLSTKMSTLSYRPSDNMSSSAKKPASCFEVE
Kind of assay: Displacement of [3H]angiotensin II from Angiotensin II type 1 receptor in rat adrenal cortical membrane. The format is cell membranes. Background: Displacement assays read how much labelled ligand stays bound in the presence of the test substance.

Assay [2] has as its system Rattus norvegicus. Description: Time duration was determined from onset of the action till no response after (i.v.) administration of 1 mg/kg in anesthetized, ganglion blocked, A II- infused rat. The format is functional. The conditions noted are these: route intravenous. The gist of the method: (§1)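 Male Sprague-Dawley rats (300–400 g) were anesthetized with urethane (1.25 g/kg im) and ganglion-blocked with pentolinium (0.1 mg/kg/min), with carotid BP recorded at 37 °C. After three reproducible A II challenges (100 ng/kg iv, every 10 min), compound was given iv 5 min before the next challenge. Challenges continued until the response returned near basal, with one dose per animal. Vehicle was 1% DMSO/stoichiometric NaOH or 0.5% methocel.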

The target of assay [3] is Type-2 angiotensin II receptor (Bos taurus, UniProt G5E6F7). Kind of assay: Binding affinity towards Angiotensin II type 2 receptor in bovine cerebellar cortical membranes; Inactive.
The target of assay [4] is T2, Angiotensin II receptor (Rattus norvegicus) (UniProt P29089+P25095+P35351). Kind of assay: Effect on pressure response to angiotensin II receptor (AII) after (i.v.) administration of 1 mg/kg in anesthetized, ganglion blocked, A II- infused rat was determined in vivo. The conditions noted are these: at 1 mg/kg. Also on record: dose 1 mg/kg. The format is functional, organism-based. The procedure, abridged: as §1

Assay [5] concerns Rattus norvegicus. Description: Time duration was determined from onset of the action till no response after […] administration of 1 mg/kg in anesthetized, ganglion blocked, A II- infused rat. The format is functional.
Assay [6] has as its target T2, Angiotensin II receptor (Rattus norvegicus). Kind of assay: Effect on pressure response to angiotensin II receptor (AII) after (i.v.) administration of 1 mg/kg in anesthetized, ganglion blocked, AII-infused rat in vivo. The format is functional, organism-based. On the set-up: dose 1 mg/kg. The gist of the method: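 After three reproducible A II challenges (100 ng/kg iv, every 10 min), compound was given iv 5 min before the next challenge. Challenges continued until the response returned near basal, with one dose per animal. Vehicle was 1% DMSO/stoichiometric NaOH or 0.5% methocel.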

The test system of assay [7] is Rattus norvegicus. Kind of assay: Time from onset of the action at a dose of 1 mg/kg until significant inhibition of pressure response is no longer observed in anesthetized, ganglion blocked, A II- infused rat after […] administration. The format is functional.
The target of assay [8] is T2, Angiotensin II receptor (Rattus norvegicus). Kind of assay: Effect on pressure response to angiotensin II receptor (AII) after […] administration of 1 mg/kg in anesthetized, ganglion blocked, A II- infused rat was determined in vivo. Also on record: dose 1 mg/kg. The format is functional, organism-based. The gist of the method: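 Compound was given intraduodenally, one dose per animal, in 1% DMSO/stoichiometric NaOH or 0.5% methocel. Inhibition was read 30 min after dosing; the 1 mg/kg duration is the time from onset until inhibition was no longer significant.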

The test system of assay [9] is Rattus norvegicus. Kind of assay: ime duration was determined from onset of the action till no response after […] in anesthetized, ganglion blocked, A II- infused rat. The format is functional.

T2 sequence (P35351 whole entry, looked up, one chain of several, the tested form may be a part): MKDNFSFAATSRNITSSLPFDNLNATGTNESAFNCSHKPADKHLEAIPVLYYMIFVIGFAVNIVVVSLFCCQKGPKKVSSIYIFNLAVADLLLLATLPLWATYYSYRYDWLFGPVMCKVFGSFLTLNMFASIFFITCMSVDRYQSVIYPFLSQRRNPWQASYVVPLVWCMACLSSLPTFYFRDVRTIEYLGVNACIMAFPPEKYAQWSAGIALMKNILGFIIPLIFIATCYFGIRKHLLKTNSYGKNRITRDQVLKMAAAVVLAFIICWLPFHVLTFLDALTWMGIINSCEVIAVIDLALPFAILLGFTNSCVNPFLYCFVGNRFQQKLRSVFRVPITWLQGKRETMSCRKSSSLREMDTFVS

Regarding `CCCCc1nccc(=O)n1Cc1ccc(-c2ccccc2C(=O)O)cc1`, the inhibitory constant (Ki) was 1.097 µM in [1] and above 4 µM in assay [3]. The molecule also displayed a Duration in the assay on Rattus norvegicus [2] of 35 min. The same molecule showed an inhibition in [4] of 42%.
For the molecule `CCCCc1nc(C)cc(=O)n1Cc1ccc(-c2ccccc2C(=O)O)cc1`, the Ki in assay [1] was 0.263 µM; in assay [3], above 4 µM. Further, in the assay on Rattus norvegicus [2], the Duration is 15 min. For the same molecule, the inhibition in assay [4] is 34%.
On to `CCCCc1nc(C)n(Cc2sccc2C(=O)O)c(=O)c1Cc1ccc(-c2ccccc2C(=O)O)cc1`, for which the inhibitory constant (Ki) is 0.181 µM in assay [1] and above 4 µM in assay [3]. This molecule also had a Duration in the assay with Rattus norvegicus [2] of 15 min. In assay [4], this molecule displayed an inhibition of 33%.
In the case of `CCCCc1ncn(Cc2ccc(C(=O)O)cc2)c(=O)c1Cc1ccc(-c2ccccc2C(=O)O)cc1`, in the assay on Rattus norvegicus [2], the Duration worked out at 25 min. In assay [3], this molecule registered a Ki above 4 µM. Moreover, in assay [4], the inhibition amounted to 46%.
Regarding `CCCCc1nc(C)n(Cc2cccs2)c(=O)c1Cc1ccc(-c2ccccc2-c2nnn[nH]2)cc1`, the Duration turned out to be 60 min with Rattus norvegicus [5] and 55 min in the assay with Rattus norvegicus [2]. Besides, in assay [3], the Ki was above 4 µM.
As for `CCCCc1nc(C)n(Cc2ccccc2C(=O)O)c(=O)c1Cc1ccc(-c2ccccc2-c2nn[nH]n2)cc1`, the figures for the Ki in assay [1] and in assay [3] were 0.018 µM and above 4 µM, respectively. For the same molecule, the Duration in the assay with Rattus norvegicus [2] is recorded as 65 min; with Rattus norvegicus [7] it was above 120 min. For the same molecule, the median effective dose (ED50) in assay [6] was found to be 0.31 mg/kg; in [8], 4.2 mg/kg.
For `CCCCc1nc(Cl)c(CO)n1Cc1ccc(-c2ccccc2C(=O)O)cc1`, the Duration in the assay with Rattus norvegicus [2] is 25 min. In [4], this molecule registered an inhibition of 48%.
`CCCCc1nc(C)n(Cc2sccc2C(=O)O)c(=O)c1Cc1ccc(-c2ccccc2-c2nn[nH]n2)cc1` returned an inhibition constant Ki in assay [1] of 0.014 µM. The Duration in the assay with Rattus norvegicus [2] is 55 min; with Rattus norvegicus [9], above 120 min. In addition, the median effective dose (ED50) worked out at 0.45 mg/kg in [6] and 7.24 mg/kg in assay [8].
On to `CCCCc1nc(C)n(Cc2ccccc2)c(=O)c1Cc1ccc(-c2ccccc2-c2nn[nH]n2)cc1`, for which the Ki in [1] came out at 0.003 µM. The figures for the Duration in the assay with Rattus norvegicus [5] and in the assay on Rattus norvegicus [2] were 60 min and 45 min, respectively. For the same molecule, the results for the median effective dose (ED50) in assay [6] and in assay [8] were 1.07 mg/kg and above 10 mg/kg, respectively.
Consider `CCCCc1ncnc(O)c1Cc1ccc(-c2ccccc2C(=O)O)cc1`, for which the Ki in assay [1] is 0.148 µM; in assay [3], above 4 µM. The molecule further gave a Duration with Rattus norvegicus [2] of 35 min. The inhibition in assay [4] amounted to 50%.
On the same counts, the results for `CCCCc1nc(C)nc(O)c1Cc1ccc(-c2ccccc2C(=O)O)cc1` are 0.113 µM, above 4 µM, 35 min and 53%.
Turning to `CCCCc1nc(C)nc(O)c1Cc1ccc(-c2ccccc2-c2nn[nH]n2)cc1`, the Ki in [1] stood at 0.003 µM. In the assay with Rattus norvegicus [2], this molecule returned a Duration of 55 min. This molecule gave an inhibition in assay [4] of 87%.
Take `CCCCc1nc(C)n(Cc2ccsc2C(=O)OC)c(=O)c1Cc1ccc(-c2ccccc2-c2nn[nH]n2)cc1`: the inhibition constant (Ki) in assay [1] was 0.0021 µM; in assay [3] it was above 4 µM. Further, the values for the Duration in the assay with Rattus norvegicus [5] and in the assay with Rattus norvegicus [2] were above 120 min and 65 min, respectively. The ED50 in assay [6] worked out at 0.54 mg/kg; in assay [8] it was 2.67 mg/kg.
`CCCCc1ncn(Cc2ccccc2)c(=O)c1Cc1ccc(-c2ccccc2C(=O)O)cc1`: the Ki in assay [1] was 0.04 µM; in assay [3], above 4 µM. Further, the Duration with Rattus norvegicus [2] is given as 25 min. The inhibition in [4] was determined as 39%.
In [3], `CCCCc1nc(C)n(Cc2occc2C(=O)OC)c(=O)c1Cc1ccc(-c2ccccc2-c2nnn[nH]2)cc1` yielded a Ki above 4 µM.
With `CCCCc1nc(Cl)c(CO)n1Cc1ccc(-c2ccccc2-c2nnn[nH]2)cc1` [LOSARTAN], the Duration in the assay on Rattus norvegicus [5] worked out at 120 min; in the assay with Rattus norvegicus [2], 55 min. For the same molecule, the median effective dose (ED50) in assay [6] stood at 0.32 mg/kg; in [8], 3.7 mg/kg.
For the molecule `CCCCc1nc(C)n(Cc2occc2C(=O)O)c(=O)c1Cc1ccc(-c2ccccc2C(=O)O)cc1`, the Ki in [1] is 0.264 µM; in assay [3], above 4 µM. Also, in the assay on Rattus norvegicus [2], the Duration is listed as 25 min. Moreover, in [6], the median effective dose (ED50) was determined as 0.85 mg/kg.
`CCCCc1nc(C)n(Cc2sccc2C(=O)O)c(=O)c1Cc1ccc(-c2ccccc2-c2nnn[nH]2)cc1` came in with an inhibition constant Ki in assay [3] above 4 µM.
For the molecule `CCCCc1ncn(Cc2cccs2)c(=O)c1Cc1ccc(-c2ccccc2C(=O)O)cc1`, the Ki was 0.06 µM in assay [1] and above 4 µM in [3]. In the assay on Rattus norvegicus [2], the Duration is 15 min. In assay [4], the inhibition is 23%.
Take `CCCCc1nc(C)n(Cc2ccccc2C(=O)O)c(=O)c1Cc1ccc(-c2ccccc2C(=O)O)cc1`: the inhibitory constant (Ki) is 0.401 µM in assay [1] and above 4 µM in assay [3]. In addition, in the assay with Rattus norvegicus [2], the Duration worked out at 15 min. Further, the inhibition in assay [4] was determined as 46%.
With `CCCCc1nc(C)n(Cc2occc2C(=O)O)c(=O)c1Cc1ccc(-c2ccccc2-c2nn[nH]n2)cc1`, the Ki in [1] was 0.016 µM; in [3], above 4 µM. The Duration in the assay on Rattus norvegicus [5] turned out to be 75 min; in the assay with Rattus norvegicus [2] it was 45 min. The ED50 came out at 0.43 mg/kg in assay [6] and 14.5 mg/kg in assay [8].
Consider `CCCCc1nc(C)[nH]c(=O)c1Cc1ccc(-c2ccccc2-c2nnn[nH]2)cc1`, for which the inhibition constant (Ki) in [3] was above 4 µM.
For the molecule `CCCCc1ncn(Cc2ccccc2C(=O)O)c(=O)c1Cc1ccc(-c2ccccc2C(=O)O)cc1`, the Ki in assay [1] is 0.379 µM; in assay [3] it was above 4 µM. In the assay on Rattus norvegicus [2], this molecule yielded a Duration of 25 min. The inhibition in assay [4] is 43%.
With `CCCCc1nc(C)n(Cc2sccc2C(=O)OC)c(=O)c1Cc1ccc(-c2ccccc2-c2nnn[nH]2)cc1`, the Duration was above 120 min with Rattus norvegicus [5] and 65 min in the assay on Rattus norvegicus [2]. This molecule showed an inhibition constant Ki in assay [3] above 4 µM.
In the case of `CCCCc1nc(C)n(Cc2ccccc2)c(=O)c1Cc1ccc(-c2ccccc2-c2nnn[nH]2)cc1`, the Ki in assay [3] was above 4 µM.
`CCCCc1nc(C)n(Cc2occc2C(=O)OC)c(=O)c1Cc1ccc(-c2ccccc2-c2nn[nH]n2)cc1` had an inhibition constant Ki in [1] of 0.00058 µM. The Duration was above 120 min with Rattus norvegicus [5] and 65 min in the assay on Rattus norvegicus [2]. Also, the figures for the median effective dose (ED50) in assay [6] and in assay [8] were 0.3 mg/kg and 1.44 mg/kg, respectively.
